Experimental data taken from PMC4814305 (The Biochemical journal, 2016).
pIC50, pKi: −log10 of the molar value. Several values for one entry are separate records, joined by “and”; a condition that tells them apart may be missing. Equal entries are not always repeated. Entries after “also recorded” stand apart in the source; their conditions may differ. Blank lines part the entries; values can stand above or below the molecule they belong to.

Tests used:
[1] = biological target: T1, mitochondrial pyruvate carrier (MPC) (Rattus norvegicus, UniProt P38718+P63031); test: [1-14C] pyruvate uptake into isolated rat liver mitochondria; type: biochemical
T1 sequence (P63031 1-109): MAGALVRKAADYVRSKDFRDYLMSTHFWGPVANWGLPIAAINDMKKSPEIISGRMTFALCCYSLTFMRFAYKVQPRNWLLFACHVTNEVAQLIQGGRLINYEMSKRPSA
T1 sequence (P38718 1-127): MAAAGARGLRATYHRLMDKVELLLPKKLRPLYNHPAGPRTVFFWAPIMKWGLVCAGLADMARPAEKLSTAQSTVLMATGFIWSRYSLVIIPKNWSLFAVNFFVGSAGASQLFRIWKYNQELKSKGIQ
Procedure, shortened: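 Liver mitochondria from male Wistar rats (~275 g) were isolated by homogenisation, differential and Percoll centrifugation, then held 2 min on ice at 6 mg protein/mL with test compound. Uptake ran in pH 6.8 KCl/MOPS/EGTA buffer with 1 μM rotenone, 60 μM [1-14C]pyruvate and 3H2O at 9°C, stopped at 45 s by rapid sedimentation. Four replicates per concentration, 3 preparations; Ki fitted from % of control, mean ± S.E.M.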

[2] = biological target: T2, MCT2 (Rattus norvegicus, UniProt Q63344); test: [U-14C] L-lactate uptake by Xenopus laevis oocytes expressing MCT2; type: cell-based; conditions: cooperative inhibition fit
T2 sequence (Q63344 1-489): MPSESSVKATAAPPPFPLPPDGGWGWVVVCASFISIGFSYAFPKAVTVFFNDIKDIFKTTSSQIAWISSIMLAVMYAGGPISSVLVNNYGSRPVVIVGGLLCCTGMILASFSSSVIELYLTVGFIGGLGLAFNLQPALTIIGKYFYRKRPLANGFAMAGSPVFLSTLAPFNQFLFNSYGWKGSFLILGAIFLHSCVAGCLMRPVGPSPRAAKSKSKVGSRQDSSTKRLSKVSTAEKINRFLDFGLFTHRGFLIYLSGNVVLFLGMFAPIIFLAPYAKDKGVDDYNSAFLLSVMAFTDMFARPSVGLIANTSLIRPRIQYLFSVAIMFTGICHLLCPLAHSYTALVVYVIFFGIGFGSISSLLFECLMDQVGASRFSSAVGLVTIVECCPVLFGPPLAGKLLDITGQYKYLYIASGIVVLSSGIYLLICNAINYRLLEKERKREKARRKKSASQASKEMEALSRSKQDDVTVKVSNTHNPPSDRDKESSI
T2 sequence (O88775 34-328 partner): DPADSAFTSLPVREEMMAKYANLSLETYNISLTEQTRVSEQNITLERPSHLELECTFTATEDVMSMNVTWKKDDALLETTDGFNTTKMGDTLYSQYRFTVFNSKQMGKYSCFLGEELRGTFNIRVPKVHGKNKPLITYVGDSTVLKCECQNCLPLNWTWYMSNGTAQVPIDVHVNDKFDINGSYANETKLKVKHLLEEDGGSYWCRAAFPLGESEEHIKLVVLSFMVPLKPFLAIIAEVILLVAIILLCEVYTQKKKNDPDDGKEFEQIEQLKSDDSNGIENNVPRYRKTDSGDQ

[3] = biological target: T3, MCT1 (Rattus norvegicus, UniProt P53987); test: [U-14C] L-lactate uptake by Xenopus laevis oocytes expressing MCT1; type: cell-based; conditions: cooperative inhibition fit
T3 sequence (P53987 1-494): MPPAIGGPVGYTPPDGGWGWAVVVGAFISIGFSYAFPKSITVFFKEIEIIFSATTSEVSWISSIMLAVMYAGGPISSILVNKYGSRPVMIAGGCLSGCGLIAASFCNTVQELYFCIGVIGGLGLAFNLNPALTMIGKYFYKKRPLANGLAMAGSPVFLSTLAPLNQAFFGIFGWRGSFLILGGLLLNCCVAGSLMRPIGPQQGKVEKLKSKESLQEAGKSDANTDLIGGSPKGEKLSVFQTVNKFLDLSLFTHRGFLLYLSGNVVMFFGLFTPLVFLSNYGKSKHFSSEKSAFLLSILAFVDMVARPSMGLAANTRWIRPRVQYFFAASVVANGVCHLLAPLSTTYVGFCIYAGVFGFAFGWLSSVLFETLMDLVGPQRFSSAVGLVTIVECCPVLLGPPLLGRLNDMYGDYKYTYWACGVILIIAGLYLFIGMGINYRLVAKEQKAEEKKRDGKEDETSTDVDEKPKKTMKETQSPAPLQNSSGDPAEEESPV

[4] = biological target: T4, MCT4 (Homo sapiens, UniProt O15427); test: [U-14C] L-lactate uptake by Xenopus laevis oocytes expressing MCT4; type: cell-based; conditions: cooperative inhibition fit
T4 sequence (O15427 1-465): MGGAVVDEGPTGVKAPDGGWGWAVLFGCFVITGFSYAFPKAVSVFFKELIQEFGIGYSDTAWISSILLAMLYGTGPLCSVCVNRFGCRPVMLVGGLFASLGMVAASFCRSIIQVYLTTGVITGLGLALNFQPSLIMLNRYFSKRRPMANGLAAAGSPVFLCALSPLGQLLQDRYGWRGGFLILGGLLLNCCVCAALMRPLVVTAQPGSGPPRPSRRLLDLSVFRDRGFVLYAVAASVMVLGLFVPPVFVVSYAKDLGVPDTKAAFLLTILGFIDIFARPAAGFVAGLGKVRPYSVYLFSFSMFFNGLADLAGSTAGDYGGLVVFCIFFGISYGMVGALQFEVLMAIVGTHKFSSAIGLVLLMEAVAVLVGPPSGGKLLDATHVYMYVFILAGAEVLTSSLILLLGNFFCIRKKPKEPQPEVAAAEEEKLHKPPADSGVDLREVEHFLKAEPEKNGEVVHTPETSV

[5] = system: uncoupled pyruvate oxidation by isolated rat heart mitochondria; test: Uncoupled pyruvate oxidation by rat heart mitochondria; type: biochemical
[6] = system: DB-1 human melanoma cells; test: L-lactate output and intracellular [L-lactate] of DB-1 melanoma cells; type: cell-based; conditions: DB-1 cells, 1 h, vs DMSO
[7] = system: DB-1 xenografts; conditions: 100 mg/kg i.p., cited from earlier work

pKi [1]: 5.60
Hill coefficient of inhibition of MCT2 [2]: 1.86 ± 0.34
Hill coefficient of inhibition of MCT1 [3]: 1.65–1.85 and 1.65 ± 0.23
Hill coefficient of inhibition of MCT4 [4]: 1.65–1.85 and 1.84 ± 0.19
pIC50 ([5]; read-out: IC50 for inhibition of uncoupled pyruvate oxidation, 30°C, pyruvate + malate, FCCP): ~5.15 and ~5.12
Compound: O=C(O)c1nn(Cc2ccc(Cl)cc2Cl)c2ccccc12 [LND, Lonidamine]
effect on uncoupled pyruvate oxidation ([5]; 30°C, 2 μM LND): without effect
inhibition of uncoupled pyruvate oxidation ([5]; 30°C, 3 μM LND): ~ 15%
inhibition of uncoupled pyruvate oxidation ([5]; 30°C, 10 μM LND): ~70%
increase of intracellular [L-lactate] ([6]; 40 μM LND): two-fold
L-lactate output ([6]; 40 μM and 150 μM LND): decrease in L-lactate output
L-lactate output ([6]; 150 μM LND): decreased L-lactate output; also recorded: L-lactate output decreased
increase of intracellular [L-lactate] ([6]; 150 μM LND): > five-fold; also recorded: eight-fold
L-lactate output ([6]; 1–10 μM LND): increased L-lactate output
intracellular [L-lactate] ([6]; 1–10 μM LND): without a detectable increase
tumour pHi after LND treatment ([7]; DB-1 xenografts in mice, within about 40 min, from 6.9 ± 0.1): 6.3 ± 0.1
decrease in the tumour NTP/Pi ratio ([7]; DB-1 xenografts in mice, within about 3 hr): 66.8 ± 5.7%
decrease in extracellular pH of the tumour ([7]; DB-1 xenografts in mice): ~ 0.2 pH units
rise in tumour [L-lactate] ([7]; DB-1 xenografts in mice): three-fold
change in pHi of liver ([7]; mice, 20 min post-injection): only a slight transient change
change in NTP/Pi of the liver ([7]; mice, 40 min post-injection): only a transient small decrease
change in NTP/Pi ratio of muscle and brain ([7]; mice): no change
change in pHi of normal muscle or brain ([7]; mice): No significant change

Compound: N#CC(=Cc1ccc(O)cc1)C(=O)O [CHC, α-cyano-4-hydroxycinnamate]
inhibition of mitochondrial pyruvate carrier (pyruvate uptake) ([1]; rat liver mitochondria, 10 μM inhibitor): > 90%
